Laboratory results from ChEMBL document CHEMBL6071141, “In vitro and in vivo evaluation of Bombesin-MMAE conjugates for targeted tumour therapy” (Eur J Med Chem, 2024).
The source made the active and inactive calls. The calls are words filed in the database; no cut-off is given here. Numbered stars: 1 amine (or outer) side, 2 acyl side, 3 side chain; on linkers, the order of the positions; unused ones are H or OH. Bridge positions count the residues as written; N and C are the ends. Square brackets hold non-standard residues; d marks the D form. Peptide text beside a SMILES is read from it. I, II: the chains in the order shown. * marks the point of attachment. Hexanoyl(6-succinimido-3yl) = O=C1CC([*:1])C(=O)N1CCCCCC(=O)[*:2]; Dolaproine = CO[C@@H]([C@@H]1CCCN1)[C@@H](C)C(=O)O; X2 = O=C([C@H](CC1=CSC2C=CC=CC12)N[*:1])[*:2]; Dil = CC[C@H](C)[C@H](NC)[C@@H](CC(=O)O)OC; PABC = O=C(OCc1ccc(N[*:1])cc1)[*:2]; X3 = C[C@@H](N*)[C@@H](O)c1ccccc1; Cit = NC(=O)NCCC[C@H](N)C(=O)O; PEG4 = NCCOCCOCCOCCOCCC(=O)O; NMeV = CN[C@H](C(=O)O)C(C)C; Nle = CCCC[C@H](N)C(=O)O

Legend:
[1] = Cytotoxicity against human PC-3 cells assessed as inhibition of cell growth incubated with compound for 72 hrs followed by further incubated for 72 hrs (single treatment) by CellTiter 96 aqueous assay; type: toxicity, cell-based
Procedure, shortened: (§1)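 PC-3 or MDA-MB-231 cells were treated the day after seeding with serial dilutions, from 2000 nM for conjugates and 100 nM for MMAE, for 72 h. Then the assay was stopped, or run 72 h more after a medium change (single) or re-treatment (double). Controls got 0.05 % DMSO. Read-out was MTS absorbance at 490 nm after 90 min. IC50 by non-linear regression; ≥2 experiments, triplicates.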

[2] = system: PC-3; assay: Antitumor activity against human PC-3 cells xenografted in mouse assessed as reduction in tumour size at 0.5 mg/kg, ip administered upto 23 days relative to control; type: functional; set-up: scale not given: the % may be the effect or the level left; details: time <= 23 day
Procedure, shortened: (§2)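 Chronic study in mice bearing subcutaneous PC-3 tumours. Dosing began 8 days after cell inoculation, at a mean tumour volume of 93 mm³. Seven per group, randomized. Four i.p. doses (0.1 mL) on days 8, 11, 16 and 23 of 0.5 mg/kg MMAE-content, in 5 % DMSO in water for injection; controls got solvent. Tumour volume by calliper, V = ab²×π/6.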

[3] = Cytotoxicity against human PC-3 cells assessed as inhibition of cell growth incubated for 72 hrs and followed by treated with compound continued incubation for further 72 hrs (double treatment) after retreatment of compound by CellTiter 96 aqueous assay; type: toxicity, cell-based; procedure, shortened: as §1
[4] = Cytotoxicity against human cells MDA-MB-231 assessed as inhibition of cell growth incubated for 72 hrs by CellTiter 96 aqueous assay; type: toxicity, cell-based; details: MDA-MB-231 cells; procedure, shortened: as §1
[5] = system: PC-3; assay: Antitumor activity against human PC-3 cells xenografted in mouse assessed as inhibition in tumour growth at 0.5 mg/kg, ip administered upto 23 days; type: functional, organism-based; details: time <= 23.0 day; procedure, shortened: as §2
[6] = biological target: T1, Gastrin-releasing peptide receptor (Homo sapiens, UniProt P30550); assay: Displacement of 125 I- [Tyr4] from bombesin receptor 2 in human MDA-MB-231 cells assessed as inhibition by radioligand displacement assay; type: cell-based
Procedure, shortened: (§3)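 Competition binding on membrane preparations from PC-3 or MDA-MB-231 cells against ¹²⁵I-[Tyr⁴]-bombesin, with conjugates at 10 μM–10 pM. IC50 was taken as the concentration giving 50 % inhibition of tracer binding.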

[7] = Cytotoxicity against human PC-3 cells assessed as inhibition of cell growth incubated for 72 hrs by CellTiter 96 aqueous assay; type: toxicity, cell-based; procedure, shortened: as §1
[8] = biological target: T1, Gastrin-releasing peptide receptor; assay: Displacement of 125 I- [Tyr4] from bombesin receptor 2 in human PC-3 cells assessed as inhibition by radioligand displacement assay; type: cell-based; procedure, shortened: as §3
[9] = Biodistribution in mouse xenografted with human PC-3 cells assessed as tumour environment incubated for 24 hrs by LC-HRMS; type: ADME, organism-based, Neoplasm; details: in vivo
Procedure, shortened: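 Mice bearing PC-3 xenografts received a single 2 mg/kg i.p. dose. Blood, tumour, liver, kidneys, heart, lungs and pancreas were collected at 1, 6 and 24 h and pooled per group. Tissues were homogenised in water (1:2 w/v) and centrifuged. Released MMAE was measured by LC-HRMS and expressed as %ID/g (n = 3).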

[10] = system: PC-3; assay: Antitumor activity against human PC-3 cells xenografted in mouse assessed as reduction in tumour volume relative to control; type: functional; set-up: scale not given: the % may be the effect or the level left
Procedure, shortened: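 Acute study in mice bearing subcutaneous PC-3 tumours. Single i.p. dose (0.1 mL) 9 days after inoculation, at a mean tumour volume of 62 mm³. Eight per group, randomized. Conjugates at 2 mg/kg MMAE-content, free MMAE at 1 mg/kg, in 5 % DMSO in water; solvent controls. Calliper volume V = ab²×π/6. Sacrifice at 20 % weight loss or 2000 mm³.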

[11] = Cytotoxicity against human MDA-MB-231 cells assessed as inhibition of cell growth incubated for 72 hrs and followed by treated with compound continued incubation for further 72 hrs (double treatment) after retreatment of compound by CellTiter 96 aqueous assay; type: toxicity, cell-based; procedure, shortened: as §1
[12] = system: PC-3; assay: Antitumor activity against human PC-3 cells xenografted in mouse assessed as reduction in tumour weight at 0.5 mg/kg, ip administered upto 23 days relative to control; type: functional; set-up: scale not given: the % may be the effect or the level left; details: time <= 23 day
[13] = system: PC-3; assay: Antitumor activity against human PC-3 cells xenografted with mouse assessed as median survival days at 2 mg/kg, ip (reference value: 33 days)
[14] = Toxicity in mouse xenografted with human PC-3 cells assessed as body weight loss at 1 mg/kg, ip administered relative to control; type: organism-based; details: in vivo, 2 mg/kg, in the assay text read “2 mg/kg” for “1 mg/kg”
Procedure, shortened: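 Toxicity in mice bearing subcutaneous PC-3 tumours after a single i.p. dose 9 days post-inoculation. Free drug at 1 mg/kg, conjugates at 2 mg/kg MMAE-content, in 5 % DMSO in water; solvent controls; eight per group. Body weight followed periodically. Endpoint at 20 % weight loss; behaviour (activity, coat, stool, paleness) also scored.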

[15] = Metabolic stability in human plasma assessed as half life at 5 uM measured upto 24 hrs by LC-HRMS analysis; type: ADME, cell-free
Procedure, shortened: (§4)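 Conjugates at 5 μM were incubated in human or mouse plasma at 37 °C, in duplicate. Samples were taken at t0, 0.25, 0.5, 1, 2, 4 and 24 h and quenched with 1 % formic acid in MeCN (2× volume). After centrifugation (14000 rpm, 4 °C), supernatants were diluted 1:1 with water and analysed by LC-HRMS.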

[16] = Cytotoxicity against human MDA-MB-231 cells assessed as inhibition of cell growth incubated with compound for 72 hrs followed by further incubated for 72 hrs (single treatment) by CellTiter 96 aqueous assay; type: toxicity, cell-based; procedure, shortened: as §1
[17] = Metabolic stability in mouse plasma assessed as half life at 5 uM measured upto 24 hrs by LC-HRMS analysis; type: ADME, cell-free; procedure, shortened: as §4
[18] = biological target: T2, Bombesin receptor subtype-3 (Homo sapiens, UniProt P32247); assay: Displacement of 125 I- [Tyr4] from bombesin receptor 3 (unknown origin) assessed as inhibition by radioligand competitive binding assay
T2 sequence (P32247 whole entry): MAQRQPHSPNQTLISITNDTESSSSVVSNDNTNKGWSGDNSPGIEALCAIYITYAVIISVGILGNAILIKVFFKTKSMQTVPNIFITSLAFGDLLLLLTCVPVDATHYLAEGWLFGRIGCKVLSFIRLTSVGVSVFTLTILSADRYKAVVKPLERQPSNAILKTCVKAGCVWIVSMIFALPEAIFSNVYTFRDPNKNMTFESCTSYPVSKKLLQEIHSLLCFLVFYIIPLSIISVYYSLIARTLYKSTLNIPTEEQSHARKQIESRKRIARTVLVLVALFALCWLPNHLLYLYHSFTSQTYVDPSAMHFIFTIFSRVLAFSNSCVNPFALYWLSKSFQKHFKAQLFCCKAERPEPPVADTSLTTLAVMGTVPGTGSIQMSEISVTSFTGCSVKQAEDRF

[19] = biological target: T1, Gastrin-releasing peptide receptor; assay: Displacement of 125 I- [Tyr4] from bombesin receptor 2 (unknown origin) assessed as inhibition by radioligand competitive binding assay
[20] = Displacement of 125 I- [Tyr4] from bombesin receptor 1 (unknown origin) assessed as inhibition by radioligand competitive binding assay; set-up: species or system Homo sapiens

T1 sequence (P30550 whole entry): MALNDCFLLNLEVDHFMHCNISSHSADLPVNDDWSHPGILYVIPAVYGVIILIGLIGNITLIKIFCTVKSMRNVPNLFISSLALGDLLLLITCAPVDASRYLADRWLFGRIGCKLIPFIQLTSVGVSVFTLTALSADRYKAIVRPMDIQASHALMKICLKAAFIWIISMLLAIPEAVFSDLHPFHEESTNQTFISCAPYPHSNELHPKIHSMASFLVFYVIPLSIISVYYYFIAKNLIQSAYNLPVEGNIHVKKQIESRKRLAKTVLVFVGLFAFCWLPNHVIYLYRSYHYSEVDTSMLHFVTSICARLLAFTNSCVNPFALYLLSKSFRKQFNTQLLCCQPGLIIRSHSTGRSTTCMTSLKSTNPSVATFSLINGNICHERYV

| SMILES | IC50 at 144 h [1] | Activity [2] | IC50 at 144 h [3] | IC50 at 72 h [4] | Activity [5] | IC50 [6] | IC50 at 72 h [7] | IC50 [8] | Drug uptake [9] | Activity [10] | IC50 at 144 h [11] | Activity [12] | Survival [13] | Activity [14] | half-life at 5 µM [15] | IC50 at 144 h [16] | half-life at 5 µM [17] | IC50 [18] | IC50 [19] | IC50 [20] |
| --- | --- | --- | --- | --- | --- | --- | --- | --- | --- | --- | --- | --- | --- | --- | --- | --- | --- | --- | --- | --- |
| CC[C@H](C)[C@@H]([C@@H](CC(=O)N1CCC[C@H]1[C@H](OC)[C@@H](C)C(=O)N[C@H](C)[C@@H](O)c1ccccc1)OC)N(C)C(=O)[C@@H](NC(=O)[C@H](C(C)C)N(C)C(=O)OCc1ccc(NC(=O)[C@H](CCCNC(N)=O)NC(=O)[C@@H](NC(=O)[C@H](CCC(=O)O)NC(=O)CCCCCN2C(=O)CC(SC[C@H](NC(C)=O)C(=O)NCCOCCOCCOCCOCCC(=O)N[C@H](Cc3ccccc3)C(=O)N[C@@H](CCC(N)=O)C(=O)N[C@@H](CC3=CNC4C=CC=CC34)C(=O)N[C@@H](C)C(=O)N[C@H](C(=O)NCC(=O)N[C@@H](Cc3c[nH]cn3)C(=O)N[C@@H](CC(C)C)[C@@H](O)CC(=O)N[C@@H](CC(C)C)C(N)=O)C(C)C)C2=O)C(C)C)cc1)C(C)C (some centres undefined) | 4.8 nM | 59.8% | 3.5 nM | 526 nM | Active | 69.5 nM | 29.6 nM | 59.4 nM | Active | 65.2% | 43.3 nM | 41.6% | 49 days | < 20% | 276 min | 42.3 nM | – | – | – | – |
| CCCC[C@H](NC(=O)[C@H](CC(C)C)NC(=O)[C@H](Cc1c[nH]cn1)NC(=O)CNC(=O)[C@@H](NC(=O)[C@H](C)NC(=O)[C@H](CC1=CSC2C=CC=CC12)NC(=O)[C@H](CCC(N)=O)NC(=O)[C@H](CC(N)=O)NC(=O)CCOCCOCCOCCOCCNC(=O)[C@H](CSC1CC(=O)N(CCCCCC(=O)N[C@@H](CCC(=O)O)C(=O)NCC(=O)N[C@@H](CCCNC(N)=O)C(=O)Nc2ccc(COC(=O)N(C)[C@H](C(=O)N[C@H](C(=O)N(C)[C@@H]([C@@H](C)CC)[C@@H](CC(=O)N3CCC[C@H]3[C@H](OC)[C@@H](C)C(=O)N[C@H](C)[C@@H](O)c3ccccc3)OC)C(C)C)C(C)C)cc2)C1=O)NC(C)=O)C(C)C)C(N)=O (some centres undefined) (I: Ac-C[PEG4]NQ[X2]AVGHL[Nle]-NH2 / II: EG[Cit][PABC][NMeV]V[Dil][Dolaproine]-X3; linker I:1-II:N via Hexanoyl(6-succinimido-3yl)) | 216 nM | – | 165 nM | 1260 nM | – | 82.4 nM | 782 nM | 80.7 nM | – | – | 217 nM | – | – | – | – | 268 nM | – | – | – | – |
| CC(=O)N[C@@H](CS)C(=O)N[C@H](Cc1ccccc1)C(=O)N[C@@H](CCC(N)=O)C(=O)N[C@@H](Cc1c[nH]c2ccccc12)C(=O)N[C@@H](C)C(=O)N[C@H](C(=O)NCC(=O)N[C@@H](Cc1c[nH]cn1)C(=O)N[C@@H](CC(C)C)[C@@H](O)CC(=O)N[C@@H](CC(C)C)C(N)=O)C(C)C | – | – | – | – | – | – | – | – | – | – | – | – | – | – | ≥ 300 min | – | ≥ 300 min | > 1000 nM | 20.5 nM | > 10 µM |
